Reference: ChEMBL document CHEMBL1132319, “2,3-Dihydro-2-oxo-1H-benzimidazole-1-carboxamides with selective affinity for the 5-HT(4) receptor: synthesis and structure-affinity and structure-activity relationships of a new series of partial agonist and antagonist derivatives” (J Med Chem, 1999)

Columns and labels:
[1] = test system: 5-HT4 receptor (Rattus norvegicus); assay: Antagonistic activity against 5-hydroxytryptamine 4 receptor
[2] = biological target: T1, 5-hydroxytryptamine receptor 4 (Cavia porcellus, UniProt O70528); assay: Displacement of [3H]GR-113808 from 5-hydroxytryptamine 4 receptor in guinea pig striatum
T1 sequence (O70528 whole entry): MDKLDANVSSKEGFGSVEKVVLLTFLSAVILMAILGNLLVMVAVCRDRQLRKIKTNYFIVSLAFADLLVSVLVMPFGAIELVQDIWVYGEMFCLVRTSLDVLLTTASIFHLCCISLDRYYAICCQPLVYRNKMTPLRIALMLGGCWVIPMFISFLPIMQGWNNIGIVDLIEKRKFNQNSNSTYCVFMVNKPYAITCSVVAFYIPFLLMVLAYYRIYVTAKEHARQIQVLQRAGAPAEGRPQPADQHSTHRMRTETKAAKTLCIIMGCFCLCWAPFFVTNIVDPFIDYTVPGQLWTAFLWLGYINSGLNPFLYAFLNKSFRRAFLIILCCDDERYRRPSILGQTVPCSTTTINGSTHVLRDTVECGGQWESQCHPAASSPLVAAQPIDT
Summary of the method: (§1)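 Male Dunkin–Hartley guinea pig striatal membranes in 50 mM Hepes pH 7.4 (1:80 wt/vol, 800–900 μg protein) with 0.1 nM [3H]GR 113808. Nonspecific binding with 10 μM 5-HT. Incubated 30 min at 25 °C, then filtered on PEI-treated filters and counted by scintillation. 10–12 displacer concentrations; two experiments in triplicate; IC50 and Ki.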

[3] = biological target: T2, Serotonin 3 (5-HT3) receptor (Rattus norvegicus, UniProt P35563+Q9JJ16); assay: Inhibitory concentration against 5-hydroxytryptamine 3 receptor in rat entorhinal cortex using [3H]-LY 278584 as radioligand
T2 sequence (P35563 whole entry): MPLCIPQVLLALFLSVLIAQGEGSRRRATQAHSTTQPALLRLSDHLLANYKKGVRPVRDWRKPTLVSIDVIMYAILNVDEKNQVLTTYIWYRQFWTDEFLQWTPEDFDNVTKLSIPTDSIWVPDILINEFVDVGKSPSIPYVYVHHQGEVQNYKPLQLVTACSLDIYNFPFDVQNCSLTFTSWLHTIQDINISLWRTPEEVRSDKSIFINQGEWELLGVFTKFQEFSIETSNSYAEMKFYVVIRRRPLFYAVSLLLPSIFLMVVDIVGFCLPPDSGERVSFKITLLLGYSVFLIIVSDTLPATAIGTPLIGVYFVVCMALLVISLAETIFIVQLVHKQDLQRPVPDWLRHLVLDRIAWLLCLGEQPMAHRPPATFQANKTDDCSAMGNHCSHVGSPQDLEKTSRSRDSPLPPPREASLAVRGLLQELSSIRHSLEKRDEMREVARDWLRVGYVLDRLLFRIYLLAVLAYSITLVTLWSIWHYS
T2 sequence (Q9JJ16 whole entry): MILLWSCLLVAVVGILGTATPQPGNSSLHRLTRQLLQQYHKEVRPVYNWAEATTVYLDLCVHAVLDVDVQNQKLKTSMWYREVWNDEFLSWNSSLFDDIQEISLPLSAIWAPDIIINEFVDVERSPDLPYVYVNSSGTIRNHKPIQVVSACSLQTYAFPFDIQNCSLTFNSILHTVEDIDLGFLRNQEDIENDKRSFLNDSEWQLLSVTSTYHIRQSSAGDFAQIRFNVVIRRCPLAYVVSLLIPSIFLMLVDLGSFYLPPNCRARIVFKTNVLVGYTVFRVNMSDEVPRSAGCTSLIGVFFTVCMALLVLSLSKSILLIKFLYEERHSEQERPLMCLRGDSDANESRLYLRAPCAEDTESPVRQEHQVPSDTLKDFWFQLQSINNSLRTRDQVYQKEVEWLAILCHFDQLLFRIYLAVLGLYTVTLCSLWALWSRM
Summary of the method: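 Male Wistar rat entorhinal cortex membranes in 50 mM Tris-HCl with 5 mM CaCl2, 0.1% ascorbate and 10 μM pargyline (1:40 wt/vol, 500–600 μg protein), with 2 nM [3H]LY 278584. Nonspecific binding with 10 μM 5-HT.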

[4] = test system: 5-HT4 receptor (Rattus norvegicus); assay: Agonistic activity against 5-hydroxytryptamine 4 receptor
[5] = biological target: T1, 5-hydroxytryptamine receptor 4; assay: Binding affinity against 5-hydroxytryptamine 4 receptor in guinea pig striatum using [3H]GR-113808 as radioligand
Summary of the method: as §1

Structure (SMILES) | pKb [1] | IC50 [2] | IC50 [3] | Intrinsic activity [4] | Ki [5] | Ki [3]
CCCCn1c(=O)n(C(=O)NCCN2CCN(C)CC2)c2ccccc21 | < 6 | > 1000 nM | > 1000 nM | < 0.3 | – | –
CN1CCN(CCNC(=O)n2c(=O)n(C3CC3)c3ccccc32)CC1 | – | – | > 1000 nM | – | 10.2 nM | –
CCCCN1CCN(CCNC(=O)n2c(=O)n(CC)c3ccccc32)CC1 | 7.73 | – | > 1000 nM | < 0.3 | 34.1 nM | –
CCCC[N+]1(C)CCN(CCNC(=O)n2c(=O)n(C(C)C)c3ccccc32)CC1 | 6 | – | > 1000 nM | 0.93 | 66.3 nM | –
CN1CCN(CCCNC(=O)n2c(=O)n(C3CC3)c3ccccc32)CC1 | 6.4 | – | > 1000 nM | 0.46 | 39.7 nM | –
CC(C)n1c(=O)n(C(=O)NCCN2CCN(C)CC2)c2cc(F)c(N)cc21 | < 6 | > 1000 nM | > 1000 nM | < 0.3 | – | –
Cc1cccc2c1n(C(C)C)c(=O)n2C(=O)NCCN1CCN(C)CC1 | – | – | – | – | 216 nM | –
CCCN1CCN(CCNC(=O)n2c(=O)n(C(C)C)c3ccccc32)CC1 | 6.89 | – | > 1000 nM | 0.68 | 87.3 nM | –
CCN1CCN(CCNC(=O)n2c(=O)n(CC)c3ccccc32)CC1 | – | – | > 1000 nM | – | 17.9 nM | –
C=CCn1c(=O)n(C(=O)NCCN2CCN(C)CC2)c2ccccc21 | < 6 | > 1000 nM | > 1000 nM | 0.63 | – | –
CC(C)n1c(=O)n(C(=O)NCCN2CCN(C)CC2)c2cc(F)c([N+](=O)[O-])cc21 | – | > 1000 nM | > 1000 nM | – | – | –
CCCN1CCN(CCNC(=O)n2c(=O)n(C3CC3)c3ccccc32)CC1 | 7.46 | – | > 1000 nM | 0.41 | 8.2 nM | –
CC(C)n1c(=O)n(C(=O)NCCN2CCN(C)CC2)c2cc(F)ccc21 | 6.88 | – | > 1000 nM | 0.67 | 108 nM | –
CC(C)N1CCN(CCNC(=O)n2c(=O)n(C3CC3)c3ccccc32)CC1 | – | – | > 1000 nM | – | 6.7 nM | –
CC(C)n1c(=O)n(C(=O)NCCCN2CCN(C)CC2)c2ccccc21 | < 6 | > 1000 nM | > 1000 nM | < 0.3 | – | –
Cn1cc(C(=O)OCC2CCN(CCNS(C)(=O)=O)CC2)c2ccccc21 | – | – | > 1000 nM | – | 0.11 nM | –
CCCCN1CCN(CCNC(=O)n2c(=O)n(C3CC3)c3ccccc32)CC1 | 7.51 | – | > 1000 nM | 0.46 | 13.3 nM | –
CCn1c(=O)n(C(=O)NCCN2CCN(C)CC2)c2ccccc21 | 6.79 | – | > 1000 nM | < 0.3 | 75.4 nM | –
CC(C)n1c(=O)n(C(=O)NC2CC3CCC(C2)N3C)c2ccccc21 (centres undefined) | – | – | – | – | 63.9 nM | 0.5 nM
CC(C)n1c(=O)n(C(=O)NCCN2CCN(CCCOc3ccc(F)cc3)CC2)c2ccccc21 | – | – | > 1000 nM | – | 375 nM | –

Structure (SMILES) | pKb [1] | IC50 [2] | IC50 [3] | Intrinsic activity [4] | Ki [5] | Ki [3]
CC(C)n1c(=O)n(C(=O)NCCN2CCN(C)CC2)c2ccccc21 | < 6 | – | > 1000 nM | 0.94 | 91.1 nM | –
CC(C)n1c(=O)n(C(=O)NCCN2CCN(Cc3ccc4c(c3)OCO4)CC2)c2ccccc21 | < 6 | > 1000 nM | > 1000 nM | 0.3 | – | –
CC(C)N1CCN(CCNC(=O)n2c(=O)n(C(C)C)c3ccccc32)CC1 | – | – | > 1000 nM | – | 89.8 nM | –
CN1CCN(CNC(=O)n2c(=O)n(C3CC3)c3ccccc32)CC1 | 6.19 | – | > 1000 nM | 0.53 | 49.4 nM | –
CC(C)n1c(=O)n(C(=O)NCN2CCN(C)CC2)c2ccccc21 | – | > 1000 nM | – | – | – | 309 nM
CC(C)n1c(=O)n(C(=O)NCCN2CCN(C)CC2)c2cc(Cl)ccc21 | < 6 | > 1000 nM | > 1000 nM | 0.7 | – | –
CN1CCN(CCNC(=O)n2c(=O)n(Cc3ccccc3)c3ccccc32)CC1 | < 6 | > 1000 nM | > 1000 nM | < 0.3 | – | –
CC(C)n1c(=O)n(C(=O)NCCN2CC[N+](C)(C)CC2)c2ccccc21 | < 6 | – | > 1000 nM | 0.75 | 68.5 nM | –
CCCN1CCN(CCNC(=O)n2c(=O)n(CC)c3ccccc32)CC1 | – | – | > 1000 nM | – | 16.9 nM | –
CCN1CCN(CCNC(=O)n2c(=O)n(C(C)C)c3ccccc32)CC1 | 6.62 | – | > 1000 nM | 0.87 | 104 nM | –
CCn1c(=O)n(C(=O)NCCN2CCN(C(C)C)CC2)c2ccccc21 | – | – | > 1000 nM | – | 25.2 nM | –
CCCCN1CCN(CCNC(=O)n2c(=O)n(C(C)C)c3ccccc32)CC1 | – | – | > 1000 nM | – | 38.9 nM | –
CCCn1c(=O)n(C(=O)NCCN2CCN(C)CC2)c2ccccc21 | < 6 | – | > 1000 nM | 0.48 | 253 nM | –
COc1ccc2c(c1)n(C(=O)NCCN1CCN(C)CC1)c(=O)n2C(C)C | < 6 | > 1000 nM | > 1000 nM | < 0.3 | – | –
CN1CCN(CCNC(=O)n2c(=O)n(C)c3ccccc32)CC1 | < 6 | – | > 1000 nM | 0.42 | 306 nM | –
CC(C)n1c(=O)n(C(=O)NN2CCN(C)CC2)c2ccccc21 | < 6 | > 1000 nM | – | < 0.3 | – | 201 nM
CN1CCN(CCNC(=O)n2c(=O)[nH]c3ccccc32)CC1 | < 6 | 1000 nM | > 1000 nM | 0.35 | – | –
CC(C)n1c(=O)n(C(=O)NCCN2CCN(Cc3ccc(F)cc3)CC2)c2ccccc21 | – | – | > 1000 nM | – | 262 nM | –
C=CC[N+]1(C)CCN(CCNC(=O)n2c(=O)n(C(C)C)c3ccccc32)CC1 | 6.28 | – | > 1000 nM | < 0.3 | 56.3 nM | –
CN1CCN(CCNC(=O)n2c(=O)n(CCc3ccccc3)c3ccccc32)CC1 | – | > 1000 nM | > 1000 nM | – | – | –
